Data from article PMC7725269 (ACS biomaterials science & engineering, 2019).

Legend:
[1] = test system: T47D cells; assay: Annexin V apoptosis flow cytometry; assay type: cell-based; conditions: 1 μM PA 1 or equivalent paclitaxel
[2] = target: human recombinant DR5 (Homo sapiens, UniProt O14763); assay: Surface plasmon resonance against immobilized DR5; assay type: binding; conditions: SPR, immobilized DR5, running buffer pH 7.0
In short: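 About 2000 RU of recombinant human DR5 was EDC/NHS-coupled to a dextran chip from 10 ug/mL in 15 mM Na acetate pH 5.6, then ethanolamine-capped. Running buffer was 10 mM phosphate, 150 mM NaCl, 3 mM EDTA, 0.01% Tween 20. Analytes were quantified by A280 and tested at 62 nM targeting PA. Association was 8 min and dissociation 10 min at 30 uL/min, with 25 mM HCl 30 s regeneration.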

Chain of human recombinant DR5 (O14763 56-440): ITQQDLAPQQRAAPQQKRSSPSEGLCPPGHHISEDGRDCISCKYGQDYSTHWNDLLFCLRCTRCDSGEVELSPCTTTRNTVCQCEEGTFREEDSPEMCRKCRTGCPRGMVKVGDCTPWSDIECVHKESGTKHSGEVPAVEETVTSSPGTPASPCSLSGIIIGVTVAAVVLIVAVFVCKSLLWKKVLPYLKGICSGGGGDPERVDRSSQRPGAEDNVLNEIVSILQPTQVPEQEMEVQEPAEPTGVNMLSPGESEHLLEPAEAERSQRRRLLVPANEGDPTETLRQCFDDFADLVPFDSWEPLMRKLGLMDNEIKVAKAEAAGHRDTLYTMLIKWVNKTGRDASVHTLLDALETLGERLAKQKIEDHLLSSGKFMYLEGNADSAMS

CC(=O)O[C@H]1C(=O)[C@@]2(C)[C@H]([C@H](OC(=O)c3ccccc3)[C@]3(O)C[C@H](OC(=O)[C@H](O)[C@@H](NC(=O)c4ccccc4)c4ccccc4)C(C)=C1C3(C)C)[C@]1(OC(C)=O)CO[C@@H]1C[C@@H]2O [Paclitaxel, paclitaxel]
Annexin V binding / cell death (in words) [1]: statistically significant increase in annexin V binding

PEG2000-E2A6K(C12) [PA 4]
Binding to DR5 (in words) [2]: did not show any binding
